Reference: ChEMBL document CHEMBL5653631, “A Potent and Selective ULK1 Inhibitor Suppresses Autophagy and Sensitizes Cancer Cells to Nutrient Stress” (iScience, 2018)

Key:
[1] = target: MAP kinase-activated protein kinase 3 (Homo sapiens) (UniProt Q16644); test: Inhibition of human recombinant MAPKAPK3 at 40 nM related to control ULK1
[2] = target: T1, Mitogen-activated protein kinase kinase kinase 2 (Homo sapiens) (UniProt Q9Y2U5); test: Inhibition of human recombinant MAP3K2 at 40 nM in presence of ATP by radiometric assay relative to control
T1 sequence (whole entry): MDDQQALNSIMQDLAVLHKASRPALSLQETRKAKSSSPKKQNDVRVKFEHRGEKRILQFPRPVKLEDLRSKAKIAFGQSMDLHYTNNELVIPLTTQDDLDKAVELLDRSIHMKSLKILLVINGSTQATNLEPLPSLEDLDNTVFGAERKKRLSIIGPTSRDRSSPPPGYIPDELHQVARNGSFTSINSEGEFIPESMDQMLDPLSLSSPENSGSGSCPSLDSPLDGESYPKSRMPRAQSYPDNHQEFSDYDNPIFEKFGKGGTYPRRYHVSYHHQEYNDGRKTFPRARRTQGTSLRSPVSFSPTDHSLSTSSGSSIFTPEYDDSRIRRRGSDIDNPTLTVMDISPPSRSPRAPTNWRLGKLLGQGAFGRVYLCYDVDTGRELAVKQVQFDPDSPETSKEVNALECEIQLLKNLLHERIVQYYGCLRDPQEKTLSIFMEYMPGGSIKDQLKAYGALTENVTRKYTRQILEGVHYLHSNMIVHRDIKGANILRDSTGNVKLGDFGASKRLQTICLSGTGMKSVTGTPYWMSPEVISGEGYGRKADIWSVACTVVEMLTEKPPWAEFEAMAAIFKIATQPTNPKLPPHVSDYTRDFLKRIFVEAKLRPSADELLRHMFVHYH

[3] = target: Cyclin-dependent kinase 12 (Homo sapiens) (UniProt Q9NYV4); test: Inhibition of human recombinant CRK7 at 40 nM related to control ULK1
[4] = target: Serine/threonine-protein kinase MRCK alpha (Homo sapiens) (UniProt Q5VT25); test: Inhibition of human recombinant MRCKa at 15 nM related to control ULK1
[5] = target: Serine/threonine-protein kinase ULK1 (Homo sapiens, UniProt O75385); test: Inhibition of ULK1 phosphorylation at Ser15 residue in HEK293 cells incubated for 1 hr by chemiluminescence based immunoblotting analysis; format: cell-based, HEK293T
[6] = target: Serine/threonine-protein kinase pim-2 (Homo sapiens) (UniProt Q9P1W9); test: Inhibition of human recombinant PIM2 at 15 nM in presence of ATP by radiometric assay relative to control
[7] = target: Serine/threonine-protein kinase Nek6 (Homo sapiens) (UniProt Q9HC98); test: Inhibition of human recombinant NEK6 at 15 nM related to control ULK1
[8] = target: RAC-beta serine/threonine-protein kinase (Homo sapiens) (UniProt P31751); test: Inhibition of human recombinant AKT2 at 15 nM in presence of ATP by radiometric assay relative to control
Summary of the method: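 Panel of 327 recombinant human kinases in radiometric activity assays, each screened in duplicate at a single inhibitor concentration; percent activity remaining relative to vehicle control, percent inhibition taken as 100 minus activity remaining.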

[9] = target: T2, Bone morphogenetic protein receptor type-2 (Homo sapiens) (UniProt Q13873); test: Inhibition of human recombinant BMPR2 at 15 nM in presence of ATP by radiometric assay relative to control
T2 sequence (whole entry): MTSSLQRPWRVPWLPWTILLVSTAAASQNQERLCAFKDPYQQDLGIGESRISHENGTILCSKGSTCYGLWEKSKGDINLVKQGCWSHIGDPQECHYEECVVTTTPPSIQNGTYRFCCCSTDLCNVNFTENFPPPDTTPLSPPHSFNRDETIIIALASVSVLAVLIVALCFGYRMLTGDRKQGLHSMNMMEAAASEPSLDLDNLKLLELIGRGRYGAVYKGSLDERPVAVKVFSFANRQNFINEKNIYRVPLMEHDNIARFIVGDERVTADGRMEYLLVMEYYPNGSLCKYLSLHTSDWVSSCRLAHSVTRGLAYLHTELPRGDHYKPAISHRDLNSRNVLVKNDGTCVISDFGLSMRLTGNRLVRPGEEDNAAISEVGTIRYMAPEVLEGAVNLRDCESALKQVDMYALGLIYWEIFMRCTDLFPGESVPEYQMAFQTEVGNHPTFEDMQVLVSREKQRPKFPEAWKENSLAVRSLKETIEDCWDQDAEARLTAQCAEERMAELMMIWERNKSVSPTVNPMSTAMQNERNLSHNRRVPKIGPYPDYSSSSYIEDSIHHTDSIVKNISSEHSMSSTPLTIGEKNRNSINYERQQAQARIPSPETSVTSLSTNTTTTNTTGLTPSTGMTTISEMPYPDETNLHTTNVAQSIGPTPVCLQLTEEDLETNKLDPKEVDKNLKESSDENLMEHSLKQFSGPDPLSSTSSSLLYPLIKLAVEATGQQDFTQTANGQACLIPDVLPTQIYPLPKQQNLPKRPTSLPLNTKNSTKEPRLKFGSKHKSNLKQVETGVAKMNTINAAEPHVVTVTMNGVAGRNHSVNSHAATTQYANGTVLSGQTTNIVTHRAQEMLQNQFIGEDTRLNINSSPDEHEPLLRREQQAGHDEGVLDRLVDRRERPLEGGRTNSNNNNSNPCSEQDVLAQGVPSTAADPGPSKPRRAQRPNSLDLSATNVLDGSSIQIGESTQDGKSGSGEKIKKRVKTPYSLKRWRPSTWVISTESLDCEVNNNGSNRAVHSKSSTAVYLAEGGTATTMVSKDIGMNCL
Summary of the method: (§1)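 Part of a radiometric in vitro activity panel of 327 recombinant human kinases. Each kinase was tested in duplicate at one inhibitor concentration. Activity remaining was expressed as a percentage of the vehicle control, and percent inhibition was taken as 100 minus that value.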

[10] = target: SRSF protein kinase 3 (Homo sapiens) (UniProt Q9UPE1); test: Inhibition of human recombinant MSSK1 at 15 nM in presence of ATP by radiometric assay relative to control
[11] = target: Tyrosine-protein kinase Blk (Homo sapiens) (UniProt P51451); test: Inhibition of human recombinant BLK at 15 nM in presence of ATP by radiometric assay relative to control; summary of the method: as §1
[12] = target: Proto-oncogene tyrosine-protein kinase ROS (Homo sapiens) (UniProt P08922); test: Inhibition of human recombinant ROS at 15 nM related to control ULK1
[13] = target: Serine/threonine-protein kinase Nek4 (Homo sapiens) (UniProt P51957); test: Inhibition of human recombinant NEK4 at 15 nM in presence of ATP by radiometric assay relative to control
[14] = target: Ribosomal protein S6 kinase alpha-2 (Homo sapiens) (UniProt Q15349); test: Inhibition of human recombinant RSK3 at 500 nM related to control ULK1
[15] = target: Mitogen-activated protein kinase 11 (Homo sapiens) (UniProt Q15759); test: Inhibition of human recombinant p38beta at 500 nM in presence of ATP by radiometric assay relative to control
Mitogen-activated protein kinase 11 (Homo sapiens), sequence (Q15759 whole entry): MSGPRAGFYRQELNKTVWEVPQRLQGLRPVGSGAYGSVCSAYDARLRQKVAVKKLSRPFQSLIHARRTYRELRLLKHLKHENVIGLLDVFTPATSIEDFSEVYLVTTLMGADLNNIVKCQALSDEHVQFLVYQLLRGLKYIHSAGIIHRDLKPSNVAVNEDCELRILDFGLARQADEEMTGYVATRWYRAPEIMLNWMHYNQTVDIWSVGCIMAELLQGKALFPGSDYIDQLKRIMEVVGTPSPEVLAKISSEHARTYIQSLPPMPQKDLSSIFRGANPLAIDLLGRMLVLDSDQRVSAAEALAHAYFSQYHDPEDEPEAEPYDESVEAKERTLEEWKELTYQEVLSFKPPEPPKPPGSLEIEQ

Proto-oncogene tyrosine-protein kinase ROS (Homo sapiens), sequence (P08922 whole entry): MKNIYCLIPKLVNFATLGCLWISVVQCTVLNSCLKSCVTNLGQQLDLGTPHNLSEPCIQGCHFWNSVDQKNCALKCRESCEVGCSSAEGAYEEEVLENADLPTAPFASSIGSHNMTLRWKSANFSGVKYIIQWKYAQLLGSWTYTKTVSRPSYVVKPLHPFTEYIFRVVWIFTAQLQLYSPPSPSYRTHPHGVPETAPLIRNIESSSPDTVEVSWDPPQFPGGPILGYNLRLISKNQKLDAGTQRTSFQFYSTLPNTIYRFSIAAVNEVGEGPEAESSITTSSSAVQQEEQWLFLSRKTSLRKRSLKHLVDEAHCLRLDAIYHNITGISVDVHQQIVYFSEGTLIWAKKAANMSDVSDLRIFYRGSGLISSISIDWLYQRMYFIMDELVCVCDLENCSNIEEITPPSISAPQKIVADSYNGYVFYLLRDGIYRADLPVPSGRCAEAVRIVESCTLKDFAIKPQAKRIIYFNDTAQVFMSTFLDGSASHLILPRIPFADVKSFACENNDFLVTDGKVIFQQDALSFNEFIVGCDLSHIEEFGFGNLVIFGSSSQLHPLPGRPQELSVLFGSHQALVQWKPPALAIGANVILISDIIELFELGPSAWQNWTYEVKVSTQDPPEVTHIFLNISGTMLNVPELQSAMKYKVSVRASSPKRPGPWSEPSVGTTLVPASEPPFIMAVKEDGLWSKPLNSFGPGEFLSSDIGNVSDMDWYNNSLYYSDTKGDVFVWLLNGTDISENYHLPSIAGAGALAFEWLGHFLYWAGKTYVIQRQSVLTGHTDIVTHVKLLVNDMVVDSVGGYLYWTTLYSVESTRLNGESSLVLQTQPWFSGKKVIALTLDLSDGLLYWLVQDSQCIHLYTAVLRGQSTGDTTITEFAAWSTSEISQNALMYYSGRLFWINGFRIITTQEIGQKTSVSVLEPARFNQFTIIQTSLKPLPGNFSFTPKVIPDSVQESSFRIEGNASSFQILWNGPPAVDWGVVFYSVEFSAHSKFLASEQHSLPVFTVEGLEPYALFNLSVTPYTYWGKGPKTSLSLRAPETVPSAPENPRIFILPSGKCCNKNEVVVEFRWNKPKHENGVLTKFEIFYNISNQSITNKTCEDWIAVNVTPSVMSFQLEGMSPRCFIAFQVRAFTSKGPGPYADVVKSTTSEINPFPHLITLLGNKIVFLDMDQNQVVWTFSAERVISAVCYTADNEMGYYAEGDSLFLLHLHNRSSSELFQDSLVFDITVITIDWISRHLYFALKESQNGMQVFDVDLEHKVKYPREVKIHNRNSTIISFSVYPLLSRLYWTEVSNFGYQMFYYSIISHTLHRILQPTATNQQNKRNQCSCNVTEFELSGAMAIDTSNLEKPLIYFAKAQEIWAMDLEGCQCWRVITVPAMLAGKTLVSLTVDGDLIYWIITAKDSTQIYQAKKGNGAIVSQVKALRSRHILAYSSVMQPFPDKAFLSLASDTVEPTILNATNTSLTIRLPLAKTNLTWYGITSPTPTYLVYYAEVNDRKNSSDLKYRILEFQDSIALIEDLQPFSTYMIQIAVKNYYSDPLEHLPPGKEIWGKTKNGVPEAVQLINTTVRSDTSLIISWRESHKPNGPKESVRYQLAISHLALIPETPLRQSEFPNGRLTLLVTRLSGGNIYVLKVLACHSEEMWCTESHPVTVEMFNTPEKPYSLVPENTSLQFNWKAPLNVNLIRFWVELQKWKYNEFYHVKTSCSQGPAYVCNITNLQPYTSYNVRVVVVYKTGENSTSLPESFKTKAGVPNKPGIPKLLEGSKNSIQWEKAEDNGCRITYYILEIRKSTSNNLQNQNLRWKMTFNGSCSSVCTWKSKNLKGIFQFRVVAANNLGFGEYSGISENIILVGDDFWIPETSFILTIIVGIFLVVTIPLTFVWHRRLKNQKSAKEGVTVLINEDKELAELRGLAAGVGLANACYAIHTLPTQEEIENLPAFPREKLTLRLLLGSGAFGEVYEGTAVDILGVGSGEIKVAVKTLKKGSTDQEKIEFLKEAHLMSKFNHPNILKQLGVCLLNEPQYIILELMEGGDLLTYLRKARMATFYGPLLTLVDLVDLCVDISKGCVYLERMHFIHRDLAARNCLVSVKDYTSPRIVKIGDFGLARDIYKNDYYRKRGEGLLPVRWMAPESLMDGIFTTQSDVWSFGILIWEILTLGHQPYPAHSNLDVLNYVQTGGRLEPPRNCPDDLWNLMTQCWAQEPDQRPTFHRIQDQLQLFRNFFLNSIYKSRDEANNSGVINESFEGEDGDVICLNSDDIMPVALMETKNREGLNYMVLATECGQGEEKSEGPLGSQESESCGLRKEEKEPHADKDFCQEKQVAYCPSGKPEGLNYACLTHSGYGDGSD
Tyrosine-protein kinase Blk (Homo sapiens), sequence (P51451 2-505 limits assumed): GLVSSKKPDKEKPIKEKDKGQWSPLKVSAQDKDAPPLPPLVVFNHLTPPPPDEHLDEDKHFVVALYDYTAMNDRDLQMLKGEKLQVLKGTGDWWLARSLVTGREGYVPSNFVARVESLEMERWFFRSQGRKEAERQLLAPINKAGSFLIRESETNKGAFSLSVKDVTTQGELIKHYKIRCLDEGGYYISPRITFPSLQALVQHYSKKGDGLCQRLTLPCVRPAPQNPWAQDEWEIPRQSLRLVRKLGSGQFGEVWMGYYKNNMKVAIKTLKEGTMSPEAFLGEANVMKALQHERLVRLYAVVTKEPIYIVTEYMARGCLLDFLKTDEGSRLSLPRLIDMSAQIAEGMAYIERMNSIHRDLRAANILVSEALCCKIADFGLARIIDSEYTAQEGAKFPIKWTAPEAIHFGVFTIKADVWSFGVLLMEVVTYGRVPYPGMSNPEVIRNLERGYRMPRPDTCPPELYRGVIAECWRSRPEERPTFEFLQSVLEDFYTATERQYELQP
RAC-beta serine/threonine-protein kinase (Homo sapiens), sequence (P31751 whole entry): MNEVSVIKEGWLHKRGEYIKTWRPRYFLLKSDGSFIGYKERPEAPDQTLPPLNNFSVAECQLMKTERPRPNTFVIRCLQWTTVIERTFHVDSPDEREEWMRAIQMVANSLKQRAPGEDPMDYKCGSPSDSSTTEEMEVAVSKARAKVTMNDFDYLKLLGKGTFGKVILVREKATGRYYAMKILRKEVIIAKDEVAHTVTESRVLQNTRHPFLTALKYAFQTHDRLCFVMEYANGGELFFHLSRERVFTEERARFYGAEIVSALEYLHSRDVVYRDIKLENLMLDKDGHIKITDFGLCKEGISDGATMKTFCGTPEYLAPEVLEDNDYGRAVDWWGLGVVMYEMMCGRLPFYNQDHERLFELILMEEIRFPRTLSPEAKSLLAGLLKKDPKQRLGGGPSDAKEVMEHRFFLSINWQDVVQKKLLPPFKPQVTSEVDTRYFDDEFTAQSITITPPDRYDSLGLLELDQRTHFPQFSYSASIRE
Ribosomal protein S6 kinase alpha-2 (Homo sapiens), sequence (Q15349 whole entry): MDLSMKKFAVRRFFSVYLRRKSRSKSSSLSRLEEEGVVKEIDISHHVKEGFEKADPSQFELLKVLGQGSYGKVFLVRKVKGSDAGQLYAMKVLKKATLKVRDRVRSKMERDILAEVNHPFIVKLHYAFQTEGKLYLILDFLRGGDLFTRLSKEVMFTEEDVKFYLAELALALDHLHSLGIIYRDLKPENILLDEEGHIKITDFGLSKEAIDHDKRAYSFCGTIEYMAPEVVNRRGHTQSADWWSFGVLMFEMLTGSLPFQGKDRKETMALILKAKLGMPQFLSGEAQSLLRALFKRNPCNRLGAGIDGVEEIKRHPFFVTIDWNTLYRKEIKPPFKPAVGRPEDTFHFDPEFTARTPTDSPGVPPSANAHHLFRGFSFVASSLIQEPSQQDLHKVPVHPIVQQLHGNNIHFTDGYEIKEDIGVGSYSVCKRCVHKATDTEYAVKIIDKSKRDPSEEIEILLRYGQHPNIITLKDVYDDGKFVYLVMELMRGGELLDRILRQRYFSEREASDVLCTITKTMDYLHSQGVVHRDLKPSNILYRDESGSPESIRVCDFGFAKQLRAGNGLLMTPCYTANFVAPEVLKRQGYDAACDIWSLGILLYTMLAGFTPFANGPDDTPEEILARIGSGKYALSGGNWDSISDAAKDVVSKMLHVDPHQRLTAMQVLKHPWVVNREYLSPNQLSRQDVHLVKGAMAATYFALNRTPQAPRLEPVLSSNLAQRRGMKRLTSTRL
MAP kinase-activated protein kinase 3 (Homo sapiens), sequence (Q16644 whole entry, looked up): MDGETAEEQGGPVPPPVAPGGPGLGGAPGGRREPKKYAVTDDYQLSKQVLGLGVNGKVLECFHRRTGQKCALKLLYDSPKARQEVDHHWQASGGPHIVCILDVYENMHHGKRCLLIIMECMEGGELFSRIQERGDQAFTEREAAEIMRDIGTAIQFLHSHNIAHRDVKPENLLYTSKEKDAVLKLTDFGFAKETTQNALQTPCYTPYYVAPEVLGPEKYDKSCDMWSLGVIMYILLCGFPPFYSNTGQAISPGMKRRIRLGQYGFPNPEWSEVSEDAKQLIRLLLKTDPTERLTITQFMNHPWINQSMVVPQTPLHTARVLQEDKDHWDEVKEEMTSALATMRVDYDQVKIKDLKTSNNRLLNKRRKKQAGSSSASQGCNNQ

Molecule O=C(N[C@@H](C1CC1)C(F)(F)F)c1cc(-c2cnn3cc(-c4ccc(F)cc4)cnc23)cs1 has a fold change (FC) [1] of 0, an inhibition [2] of 0% and a fold change (FC) [3] of 0.1.

CC(C)[C@H](NC(=O)c1cc(-c2cnn3cc(-c4ccc(OCCN5CCCCC5)cc4)cnc23)cs1)C(F)(F)F was tested, and the fold change (FC) [4] was 0.13, the EC50 [5] was 83 nM and the inhibition [6] was 0%. It also gave a fold change (FC) [7] of 0.01, an inhibition [8] of 0% and an inhibition [9] of 5%. For the same molecule, the inhibition [10] was 0%, the inhibition [11] was 10% and the fold change (FC) [12] was 0. The inhibition [13] was 6%.

CNC(=O)c1ccccc1Oc1nc(Nc2cc(OC)c(OC)c(OC)c2)ncc1Br was tested, and the fold change (FC) [14] was 0.66 and the inhibition [15] was 2%.
